15 compounds from ChEMBL document CHEMBL1134840, “Synthesis and antiviral activity of novel acyclic nucleoside analogues of 5-(1-azido-2-haloethyl)uracils” (J Med Chem, 2001) can be followed below.

The test system of series [1] is Anas sp. Briefly: (§1) In vitro antiviral activity against duck hepatitis B virus (DHBV). In kind it is functional, organism-based. The essentials: (§2)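 Virus replication inhibition measured in primary hepatocyte cultures prepared from congenitally DHBV-infected ducks.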
For series [2], the system named is Human alphaherpesvirus 1. Briefly: In vitro antiviral activity against Herpes simplex virus type 1. The series is classed as functional, organism-based. The method in brief: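 HSV-1 strains tested: KOS and E-377 (both TK+), and the TK-deficient mutant KOSSB in Vero cells. E-377 was assayed by CPE inhibition and plaque reduction under the NIH program. Acyclovir or ganciclovir served as reference.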

The test system of series [3] is Human alphaherpesvirus 2. As to the kind of experiment: In vitro antiviral activity against Herpes simplex virus type 2. The series is classed as functional, organism-based. The method in brief: (§3)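 CPE inhibition and plaque reduction assays in human foreskin fibroblast (HFF) or Vero cells, run under the NIH Antiviral Research Branch program. Virus strains: HCMV AD-169, HSV-2 MS, VZV Ellen. Acyclovir or ganciclovir served as reference drug.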

For series [4], the system named is Human alphaherpesvirus 3. As to the kind of experiment: In vitro antiviral activity against Varicella zoster virus. In kind it is functional, organism-based. The method in brief:
as §3

The nature of series [5]: In vitro cytotoxicity against stationary phase human foreskin fibroblast cells. The series is classed as cell-based. The essentials: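 Stationary-phase HFF cells; cytotoxicity read by neutral red uptake and expressed as CC50. Compounds tested up to top concentrations of 240–340 μM.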
The nature of series [6]: Inhibitory activity against human foreskin fibroblast cell proliferation. The series is classed as functional, cell-based. The essentials:
(§4)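 Proliferating HFF cells; growth inhibition expressed as IC50. Compounds tested up to top concentrations of 130–310 μM.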

Series [7] can be described thus: In vitro cytotoxicity against stationary phase vero cells. In kind it is cell-based. The conditions noted are these: chlorocebus sabaeus. The essentials: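 Stationary-phase Vero cells; cytotoxicity read by MTT assay and expressed as CC50. Compounds tested up to top concentrations of 260–620 μM.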
In series [8] the test system is Human betaherpesvirus 5. Briefly: Antiviral activity against human cytomegalovirus. In kind it is functional, organism-based. The method in brief:
as §3

Series [9] in a line: Cytotoxicity against human foreskin fibroblast cell proliferation. The conditions noted are these: human foreskin fibroblast cells (proliferating). In kind it is cell-based. The essentials: as §4
Series [10] has as its system Hepatitis B virus. The description is as §1. The series is classed as functional, organism-based. The method in brief: as §2

For the compound `[N-]=[N+]=NC(CCl)c1cn([C@H]2C[C@H](O)[C@@H](CO)O2)c(=O)[nH]c1=O` (some centres not stated), the EC50 in series [1] was found to be 15 µM; in [2] it was 0.06 µM; in series [3], 2.9 µM; in [4] it was 4.5 µM.
`[N-]=[N+]=NC(CBr)c1cn([C@H]2C[C@H](O)[C@@H](CO)O2)c(=O)[nH]c1=O` (some centres not stated) gave an EC50 in series [1] of 2.6 µM.
For `[N-]=[N+]=NC(CI)c1cn(COCCO)c(=O)[nH]c1=O` (configuration not stated), the CC50 in series [5] was over 240 µM; in series [7], over 260 µM. This compound showed an IC50 in [6] of over 130 µM.
The compound `Nc1nc2c(ncn2COCCO)c(=O)[nH]1` [ACYCLOVIR] registered an EC50 in series [4] of 2.6 µM. That is a single-digit micromolar value.
Consider `[N-]=[N+]=NC(CCl)c1cn([C@@H]2O[C@H](CO)[C@@H](O)[C@@H]2O)c(=O)[nH]c1=O` (some centres not stated), for which the EC50 was 1.45 µM in [8], 0.46 µM in [2] and 0.08 µM in series [4].
On to `[N-]=[N+]=NC(CCl)c1cn(COCCO)c(=O)[nH]c1=O` (configuration not stated), for which the CC50 in [5] is over 240 µM; in series [7], over 260 µM. Besides, the IC50 in series [6] is over 130 µM.
The corresponding values for `[N-]=[N+]=NC(CCl)c1cn(COC(CO)CO)c(=O)[nH]c1=O` (configuration not stated) are over 240 µM, over 260 µM and over 130 µM.
With `[N-]=[N+]=NC(CBr)c1cn(COC(CO)CO)c(=O)[nH]c1=O` (configuration not stated), the CC50 in [5] was over 240 µM; in [7], over 260 µM. Further, in [6], the concentration for half-maximal inhibition (IC50) was over 130 µM.
In the case of `[N-]=[N+]=NC(CCl)c1cn(CCC(CO)CO)c(=O)[nH]c1=O` (configuration not stated), the CC50 is over 240 µM in series [5] and over 260 µM in series [7]. The IC50 in series [6] was over 310 µM.
`[N-]=[N+]=NC(CI)c1cn(CCC(CO)CO)c(=O)[nH]c1=O` (configuration not stated) had an EC50 in series [8] of 14.4 µM. The IC50 in series [6] was over 310 µM; in [9], over 260 µM.
Take `[N-]=[N+]=NC(CI)c1cn(COC(CO)CO)c(=O)[nH]c1=O` (configuration not stated): the 50% cytotoxic concentration (CC50) is over 240 µM in series [5] and over 260 µM in [7]. This compound registered an IC50 in series [6] of over 130 µM. This compound displayed an EC50 in [4] of 2.4 µM.
On to `[N-]=[N+]=NC(CBr)c1cn(COCCO)c(=O)[nH]c1=O` (configuration not stated), for which the CC50 in [5] is over 240 µM; in series [7], over 260 µM. In [6], the IC50 is over 130 µM.
In series [8], `[N-]=[N+]=NC(CBr)c1cn(CCC(CO)CO)c(=O)[nH]c1=O` (configuration not stated) had an EC50 of 2.7 µM. In addition, the CC50 in series [5] is over 240 µM; in [7], over 260 µM. In addition, the IC50 in series [6] was over 270 µM.
With `Nc1nc(O)c2ncn(CCC(CO)CO)c2n1` [PENCICLOVIR], the EC50 in [10] was found to be 0.7 µM.
`Nc1nc2c(ncn2COC(CO)CO)c(=O)[nH]1` [GANCICLOVIR]: the values for the EC50 in series [10] and in series [8] were 4 µM and 0.23 µM, respectively. The compound also displayed an IC50 in series [6] of 156 µM.

One may read the EC50 as the concentration that produces a half-maximal response. A low value points to higher potency in that assay. In general, CC50 refers to the concentration at which the toxic effect on the cells reaches its halfway point. By IC50 is commonly meant the midpoint of a concentration-inhibition curve. Low values mean higher potency, high ones lower potency.
